In PubChem BioAssay AID602126 (Broad Institute, 2011):
Calls of active or inactive are those of the source.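 The calls were made as follows: active = compounds cutting cell ATP light whose fitted AC50 is at most double the top dose tried; inconclusive = flat moderate signal loss, or an unreliable curve fit; inactive = the rest.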

tested on: not listed separately; experiment: cytotoxicity in ldlA[mSR-BI] CHO cells, dose response, cytotoxicity control for SR-BI HDL uptake inhibitor project, cell-based, CellTiter-Glo luminescence, 24 h, dry powder, set 5 (AID 602126); conditions: ldlA[mSR-BI] CHO cells viability, CellTiter-Glo ATP luminescence, 24 h; at 30 µM (top of the series)
Summary of the method: (§1)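 Assay system: ldlA[mSR-BI] cells, cell viability measurement. Amount: 4,000 ldlA[mSR-BI] cells per well. Schedule: 24 h treatment at 37 °C, 10 min reagent step. Measured by: luminescence of cellular ATP via CellTiter-Glo luciferase reagent. Measure: IC50 of cell viability from ATP-dependent luminescence.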

Structure (SMILES)	activity change, negative = cytotoxicity
C[C@H]1CN([C@@H](C)CO)C(=O)c2cc(NC(=O)Cc3cn(C)c4ccccc34)ccc2O[C@H]1CN(C)S(=O)(=O)c1ccc(F)cc1	-19.8% (inactive)

same assay, conditions: ldlA[mSR-BI] CHO cells viability, CellTiter-Glo ATP luminescence, 24 h; at 35 µM (top of the series)

Structure (SMILES)	activity change, negative = cytotoxicity
C[C@H](CO)N1C[C@H](C)[C@H](CN(C)S(=O)(=O)c2ccc(F)cc2)Oc2ccc(NS(C)(=O)=O)cc2C1=O	11.2% (inactive)
C[C@H](CO)N1C[C@H](C)[C@H](CN(C)S(=O)(=O)c2ccc(Cl)cc2)Oc2ccc(NC(=O)Cc3cn(C)c4ccccc34)cc2C1=O	-19.4% (inactive)
Cc1cc(C(=O)C(C)OC(=O)C2=NNC(=O)CC2)c(C)n1-c1ccc(OC(F)F)cc1 (centres undefined)	-26.5% (inactive)
Cc1ccc(-c2nnn(CC(=O)N(C3CCCCC3)C(C)C(=O)NC3CCCC3)n2)cc1 (centres undefined)	-2.67% (inactive)
CC(C(=O)NC1CCCC1)N(C(=O)Cn1nnc(-c2ccc3c(c2)OCO3)n1)C1CCOCC1 (centres undefined)	-7.76% (inactive)
COc1ccc(-c2nnn(CC(=O)N(C3CCCCC3)C(C)C(=O)NC(C)(C)C)n2)cc1OC (centres undefined)	-2.38% (inactive)
CC(C)OCCCNC(=O)c1ccc(C2SCC(=O)N2Cc2ccco2)cc1 (centres undefined)	-15.7% (inactive)
C[C@@H]1CN([C@H](C)CO)C(=O)c2cc(NC(=O)Cc3cn(C)c4ccccc34)ccc2O[C@H]1CN(C)S(C)(=O)=O	-4.54% (inactive)
CCC(=O)N1CCc2cc(-c3csc(NC(=O)C4CCCC4)n3)ccc21	0.408% (inactive)
CC(C)(C)OC(=O)N1CCc2cc(-c3noc(NC(=O)c4ccco4)n3)ccc21	-3.91% (inactive)
CCC(=O)N1CCc2cc(-c3csc(NC(=O)c4ccno4)n3)ccc21	0.915% (inactive)
COc1ccccc1-c1nnn(CC(=O)N(C2CCCCC2)C(C)C(=O)NC2CCCC2)n1 (centres undefined)	1.77% (inactive)
Cc1cc(C)c2c(c1)NC(c1cc3c(cc1Br)OCO3)C1CC=CC21 (centres undefined)	-26.7% (inactive)
C[C@H]1CN([C@@H](C)CO)C(=O)c2cccc(NS(C)(=O)=O)c2O[C@@H]1CN(C)Cc1ccc(Cl)c(Cl)c1	-10.3% (inactive)
CCC(=O)N1CCc2cc(-c3coc(N)n3)ccc21	3.91% (inactive)
C[C@@H]1CN([C@H](C)CO)C(=O)c2cc(NC(=O)Cc3cn(C)c4ccccc34)ccc2O[C@H]1CN(C)S(=O)(=O)c1ccc(Cl)cc1	-18.6% (inactive)
COC(=O)N1CCc2cc(-c3csc(NC(=O)c4ccco4)n3)ccc21	-18.6% (inactive)
CCCn1ccc2cc(-c3csc(NC(=O)c4ccco4)n3)ccc21	-34.1% (inactive)
C[C@H](CO)N1C[C@H](C)[C@@H](CN(C)S(=O)(=O)c2ccc(F)cc2)Oc2ccc(NC(=O)Cc3cn(C)c4ccccc34)cc2C1=O	-14% (inactive)
C[C@@H]1CN([C@H](C)CO)C(=O)c2cc(NC(=O)Cc3cn(C)c4ccccc34)ccc2O[C@H]1CN(C)S(=O)(=O)c1ccc(F)cc1	-29.1% (inactive)
CCC(=O)N1CCc2cc(-c3cnc(NC(C)=O)[nH]3)ccc21	-35.4% (inactive)
CCC(=O)Nc1ccc(-c2csc(NC(=O)c3ccco3)n2)cc1	-1.37% (inactive)
COc1ccc(-c2nnn(CC(=O)N(C3CC3)C(C)C(=O)NC3CCCC3)n2)cc1OC (centres undefined)	-16% (inactive)
COc1ccc(-c2nnn(CC(=O)N(C)C(C)C(=O)NC3CCCC3)n2)cc1OC (centres undefined)	-6.96% (inactive)
COc1ccc(-c2nnn(CC(=O)N(C3CCCCC3)C(C)C(=O)NC3CCCC3)n2)cc1OC (centres undefined)	-8.68% (inactive)
CCC(=O)N1CCc2cc(-c3csc(NC(=O)c4cocn4)n3)ccc21	-6.6% (inactive)

Structure (SMILES)	activity change, negative = cytotoxicity
C[C@H]1CN([C@@H](C)CO)C(=O)c2cc(NC(=O)Cc3cn(C)c4ccccc34)ccc2O[C@@H]1CN(C)S(=O)(=O)c1ccc(F)cc1	-15.6% (inactive)
C[C@@H]1CN([C@H](C)CO)C(=O)c2cc(NC(=O)Cc3cn(C)c4ccccc34)ccc2O[C@H]1CN(C)C(=O)Nc1ccc(F)cc1	-8.77% (inactive)
CC(OC(=O)c1cccc(NS(C)(=O)=O)c1)C(=O)Nc1ccc(N2CCOCC2)cc1 (centres undefined)	-6.16% (inactive)
CCOC(=O)Nc1cccc(NC(=O)c2cc(OC)cc(OC)c2)c1	-19.4% (inactive)
CCC(=O)N1CCc2cc(-c3cnc(NC(=O)c4ccco4)[nH]3)ccc21	2.33% (inactive)
CC(C(=O)NC1CCCC1)N(C(=O)Cn1nnc(-c2ccc(F)cc2)n1)C1CCCCC1 (centres undefined)	-24.9% (inactive)
COc1cccc(-c2nnn(CC(=O)N(C3CCCCC3)C(C)C(=O)NC3CCCC3)n2)c1 (centres undefined)	-12.4% (inactive)
CC(C(=O)NC1CCCC1)N(C(=O)Cn1nnc(-c2ccccc2F)n1)C1CCCCC1 (centres undefined)	-27.4% (inactive)
C[C@H]1CN([C@@H](C)CO)C(=O)c2cccc(NC(=O)Nc3ccccc3)c2O[C@@H]1CN(C)C	-7.64% (inactive)
Cc1ccc(-c2nnc(N3CCC(C)CC3)c3ccccc23)cc1C	-8.22% (inactive)
C[C@@H]1CN([C@@H](C)CO)C(=O)c2cc(NC(=O)Cc3cn(C)c4ccccc34)ccc2O[C@H]1CN(C)S(=O)(=O)c1ccc(Cl)cc1	-7.85% (inactive)
O=C(Nc1ccc(-c2nc3cc(NC(=O)c4ccc(NC(=O)c5cccc6ccccc56)cc4)ccc3[nH]2)cc1)c1ccc(NC(=O)c2cccc3ccccc23)cc1	-8.2% (inactive)
CNC[C@@H]1Oc2ccc(NC(=O)Cc3cn(C)c4ccccc34)cc2C(=O)N([C@H](C)CO)C[C@H]1C	2.26% (inactive)
CCC(=O)N1CCc2cc(-c3csc(NC(=O)c4ccc(F)c(OC)c4)n3)ccc21	-10.7% (inactive)
Nc1ccc(C(=O)Nc2ccc(-c3nc4ccc(NC(=O)c5ccc(N)cc5)cc4[nH]3)cc2)cc1	-13.9% (inactive)
CCC(=O)N1CCc2cc(-c3csc(/N=C(/OC)c4cc(OC)cc(OC)c4)n3)ccc21	-10.7% (inactive)
O=C(Nc1nc(-c2ccc3c(c2)CCN3C(=O)C2CC2)cs1)c1ccco1	-26.1% (inactive)
CC(C)(C)NC(=O)N1CCN(c2ncccc2C(F)(F)F)CC1	-9.57% (inactive)
C[C@@H]1CN([C@@H](C)CO)C(=O)c2cc(NC(=O)Cc3cn(C)c4ccccc34)ccc2O[C@H]1CN(C)S(=O)(=O)c1ccc(F)cc1	-9.34% (inactive)
COc1ccc(-c2nnn(CC(=O)N(C3CCCCC3)C(C)C(=O)NC3CC3)n2)cc1OC (centres undefined)	-10.4% (inactive)
C[C@H]1CN([C@@H](C)CO)C(=O)c2cccc(NC(=O)Nc3ccccc3)c2O[C@@H]1CN(C)S(C)(=O)=O	1.04% (inactive)
CC(C(=O)NC1CCCC1)N(C(=O)Cn1nnc(-c2ccccc2Cl)n1)C1CCCCC1 (centres undefined)	-11.7% (inactive)
O=C(Nc1ccc(-c2nc3ccc(NC(=O)c4ccccc4[N+](=O)[O-])cc3[nH]2)cc1)c1ccccc1[N+](=O)[O-]	-15.1% (inactive)
C[C@H]1CN([C@@H](C)CO)C(=O)c2cccc(NC(=O)Nc3ccccc3)c2O[C@@H]1CN(C)Cc1ccc(C(F)(F)F)cc1	-30.4% (inactive)
C[C@H](CO)N1C[C@H](C)[C@H](CN(C)S(=O)(=O)c2ccc(F)cc2)Oc2ccc(NC(=O)CCC(F)(F)F)cc2C1=O	-2.53% (inactive)
C[C@@H]1CN([C@H](C)CO)C(=O)Cc2cc(NC(=O)Cc3cn(C)c4ccccc34)ccc2O[C@H]1CN(C)S(=O)(=O)c1ccc(F)cc1	-14% (inactive)

tested on: ldlA[mSR-BI] CHO cells viability, CellTiter-Glo ATP luminescence, 24 h; experiment: as above; conditions: not given
Summary of the method: as §1

Structure (SMILES)	AC50
C[C@@H]1CN([C@H](C)CO)C(=O)c2cc(NC(=O)Cc3cn(C)c4ccccc34)ccc2O[C@H]1CN(C)S(=O)(=O)c1ccc(Cl)cc1	> 70 µM (inactive)
